The target of data set [1] is T1, D(4) dopamine receptor (Rattus norvegicus, UniProt P30729).
T1 sequence (P30729 whole entry): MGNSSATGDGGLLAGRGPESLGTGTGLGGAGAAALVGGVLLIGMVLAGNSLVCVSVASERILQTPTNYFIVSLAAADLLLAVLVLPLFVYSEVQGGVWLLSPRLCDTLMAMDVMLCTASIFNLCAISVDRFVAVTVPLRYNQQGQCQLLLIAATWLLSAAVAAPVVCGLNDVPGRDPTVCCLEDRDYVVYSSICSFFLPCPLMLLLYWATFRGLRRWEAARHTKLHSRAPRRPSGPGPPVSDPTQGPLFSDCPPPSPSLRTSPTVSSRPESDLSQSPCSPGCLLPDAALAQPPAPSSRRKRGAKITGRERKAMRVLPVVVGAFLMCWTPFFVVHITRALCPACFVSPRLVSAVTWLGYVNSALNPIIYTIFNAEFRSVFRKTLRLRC
The experiment in a line: Agonist activity at rat D4 receptor in HEK293 cells coexpressing G-alpha-qo5 by FLIPR. Format: functional, cell-based.

The test system of data set [2] is Rattus norvegicus. The experiment in a line: Proerectile activity in rat measured as incidence of penile erection at 0.03 umol/kg, sc. The class given is functional. In a few lines:
(§1)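 Conscious male rats dosed subcutaneously. Penile erection incidence scored over 60 min after injection; values are % ± SEM, with significance tested against control.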

In data set [3] the target is D(2) dopamine receptor (Rattus norvegicus) (UniProt P61169). The experiment in a line: Agonist activity at rat D2 receptor in HEK293 cells coexpressing G-alpha-qo5 by FLIPR relative to dopamine upto 10 uM. Format: functional, cell-based. Summed up:
(§2)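 Ca2+ flux by FLIPR in HEK cells cotransfected with the D2 receptor (human, ferret or rat) plus chimeric G protein Gqo5.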

Data set [4] concerns the target T2, D(2) dopamine receptor (Homo sapiens, UniProt P14416). The experiment in a line: Displacement of [125I]7-OH-PIPAT from human D2L receptor expressed in HEK293 cell membrane. Format: cell membranes. A general note: In a radioligand displacement assay an active substance lowers the binding of a labelled ligand.
Data set [5] addresses T3, D(4) dopamine receptor (Rattus norvegicus) (UniProt P30729).
T3 sequence (whole entry): T1 sequence (P30729 whole entry)
The experiment in a line: Agonist activity at rat D4 receptor in HEK293 cells co-expressing Galphaqo5 by FLIPR relative to dopamine. The class given is functional, cell-based.

The species entered for data set [6] is Mustela putorius furo. The experiment in a line: Induction of emesis in ferret. The class given is functional, organism-based.
For data set [7], the species on record is Mustela putorius furo. The experiment in a line: Induction of nausea in ferret. The class given is functional, organism-based.
In data set [8] the target is T2, D(2) dopamine receptor. The experiment in a line: Agonist activity at human D2 receptor in HEK293 cells coexpressing G-alpha-qo5 by FLIPR relative to dopamine upto 10 uM. Format: functional, cell-based. In a few lines:
as §2

For data set [9], the target named is T4, D(4) dopamine receptor (Homo sapiens, UniProt P21917).
T4 sequence (P21917 whole entry): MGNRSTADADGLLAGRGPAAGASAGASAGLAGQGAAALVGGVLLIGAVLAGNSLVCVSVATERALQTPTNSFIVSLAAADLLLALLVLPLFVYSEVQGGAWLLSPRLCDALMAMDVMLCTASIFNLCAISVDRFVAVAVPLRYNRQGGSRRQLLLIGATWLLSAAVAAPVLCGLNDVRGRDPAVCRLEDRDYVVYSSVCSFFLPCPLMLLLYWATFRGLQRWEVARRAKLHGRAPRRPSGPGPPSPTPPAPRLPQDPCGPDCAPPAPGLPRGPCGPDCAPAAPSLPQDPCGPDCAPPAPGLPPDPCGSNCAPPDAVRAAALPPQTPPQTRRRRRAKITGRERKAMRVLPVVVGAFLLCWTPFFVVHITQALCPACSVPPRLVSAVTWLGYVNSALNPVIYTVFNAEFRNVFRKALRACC
The experiment in a line: Displacement of [3H]A369508 from human D4 receptor expressed in HEK293 cell membrane. The class given is cell membranes.

The target in data set [10] is T5, D(4) dopamine receptor (Homo sapiens) (UniProt P21917).
T5 sequence (whole entry): T4 sequence (P21917 whole entry)
The experiment in a line: Activity at human D4.4 receptor in HEK293 cells co-expressing Galphaqo5 by FLIPR. The class given is functional, cell-based.

A short description of data set [11]: Bioavailability in Sprague-Dawley rat at 1 mg/kg, po. Format: ADME, organism-based. As to conditions: in vivo. Summed up: (§3)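 Single 1 mg/kg dose given iv, sc or orally to Sprague-Dawley rats, dogs and monkeys; plasma concentrations followed over time (mean ± SEM, n = 3). Cmax, AUC, half-life, clearance and bioavailability calculated from the curves.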
The target of data set [12] is T4, D(4) dopamine receptor. The experiment in a line: (§4) Agonist activity at human D4.4 receptor in HEK293 cells coexpressing G-alpha-qo5 by FLIPR. The class given is functional, cell-based.
For data set [13], the target named is T2, D(2) dopamine receptor. The experiment in a line: Binding affinity to human D2S receptor.
For data set [14], the target named is D(3) dopamine receptor (Homo sapiens) (UniProt P35462). The experiment in a line: Agonist activity at human D3 receptor in HEK293 cells coexpressing G-alpha-qo5 by FLIPR upto 10 uM. Format: functional, cell-based.
Data set [15] deals with D(2) dopamine receptor (Mustela putorius furo). The experiment in a line: Agonist activity at ferret D2 receptor in HEK293 cells coexpressing Galphaqo5 by FLIPR relative to dopamine upto 10 uM.
The test system of data set [16] is Rattus norvegicus. The experiment in a line: Blockade of ABT-670-induced erctogenic activity in rat at 3 umol/kg, ip. Format: functional, organism-based.
Data set [17] has as its target T5, D(4) dopamine receptor (Homo sapiens). The experiment in a line: Agonist activity at human D4.4 receptor in HEK293 cells coexpressing G-alpha-qo5 by FLIPR with relative to dopamine upto 10 uM. The class given is functional, cell-based.
Data set [18] concerns Rattus norvegicus. The experiment in a line: Proerectile activity in rat measured as incidence of penile erection at 0.1 umol/kg, sc. The class given is functional. Summed up: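 Conscious male rats were given a single subcutaneous injection and observed for penile erections over the following 60 min. The read-out was the incidence of erections, expressed as % of animals ± SEM (n = 12–32 animals per group), with significance tested against controls. The value is the maximal incidence at the maximally effective dose.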

Data set [19] in a line: Bioavailability in Sprague-Dawley rat at 1 mg/kg, sc. The class given is ADME, organism-based. As to conditions: in vivo. In a few lines:
as §3

Data set [20] can be described thus: Half life in Sprague-Dawley rat at 1 mg/kg, sc. More on the design: dose 1 mg/kg, route subcutaneous. Format: ADME, organism-based. The note with it: in vivo. In a few lines: as §3
The target in data set [21] is T5, D(4) dopamine receptor (Homo sapiens). Described as §4. The class given is functional, cell-based.
Data set [22] has the same target. The experiment in a line: Agonist activity at human D4.4 receptor in HEK293 cells coexpressing G-alpha-qo5 by FLIPR upto 10 uM. Format: functional, cell-based.
The nature of data set [23]: Agonist activity at ferret D4 receptor in HEK293 cells coexpressing G-alpha-qo5 by FLIPR relative to dopamine. The class given is functional, Mustela putorius furo.
The nature of data set [24]: Agonist activity at ferret D4 receptor in HEK293 cells coexpressing G-alpha-qo5 by FLIPR. Format: functional, cell-based, Mustela putorius furo. The note with it: Mustela putorius. In a few lines: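 HEK cells cotransfected with ferret D4 receptor and chimeric G protein Gqo5, with receptor activation read as a calcium flux signal on FLIPR. EC50 is the concentration giving half-maximal activation.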

Data set [25] deals with Rattus norvegicus. The experiment in a line: Proerectile activity in rat measured as incidence of penile erection at 0.01 umol/kg, sc. Format: functional. In a few lines:
as §1

The test system of data set [26] is Rattus norvegicus. The experiment in a line: Blockade of ABT-670-induced erctogenic activity in rat at 1 umol/kg, ip. The class given is functional, organism-based.
Data set [27] deals with Rattus norvegicus. The experiment in a line: Blockade of ABT-670-induced erctogenic activity in rat at 10 umol/kg, ip. Format: functional, organism-based.

Each structure is given as a SMILES string. Activity calls are given as the source filed them.

A word on the EC50: it is the concentration needed to bring the measured effect to its halfway point. For orientation: Ki means a measure of affinity in units of concentration, obtained from inhibition or displacement. By bioavailability is commonly meant dose-corrected exposure relative to a reference, in per cent. A higher bioavailability goes with good availability. As usually defined, the half-life is the time needed for the level to fall by half in the phase considered. A high value points to slow loss.

T2 sequence (P14416 whole entry): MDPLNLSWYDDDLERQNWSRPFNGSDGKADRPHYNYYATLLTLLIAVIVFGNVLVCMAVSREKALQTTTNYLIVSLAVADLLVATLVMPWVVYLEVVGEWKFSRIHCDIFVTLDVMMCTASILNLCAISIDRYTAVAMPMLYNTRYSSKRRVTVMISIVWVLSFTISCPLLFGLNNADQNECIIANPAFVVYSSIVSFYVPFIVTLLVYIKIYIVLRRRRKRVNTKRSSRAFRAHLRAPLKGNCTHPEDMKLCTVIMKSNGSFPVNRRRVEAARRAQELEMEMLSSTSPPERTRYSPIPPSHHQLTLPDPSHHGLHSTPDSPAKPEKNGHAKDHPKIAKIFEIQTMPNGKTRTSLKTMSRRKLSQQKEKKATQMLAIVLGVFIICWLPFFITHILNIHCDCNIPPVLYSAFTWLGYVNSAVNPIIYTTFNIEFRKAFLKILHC
Chain of D(3) dopamine receptor (Homo sapiens) (P35462 whole entry): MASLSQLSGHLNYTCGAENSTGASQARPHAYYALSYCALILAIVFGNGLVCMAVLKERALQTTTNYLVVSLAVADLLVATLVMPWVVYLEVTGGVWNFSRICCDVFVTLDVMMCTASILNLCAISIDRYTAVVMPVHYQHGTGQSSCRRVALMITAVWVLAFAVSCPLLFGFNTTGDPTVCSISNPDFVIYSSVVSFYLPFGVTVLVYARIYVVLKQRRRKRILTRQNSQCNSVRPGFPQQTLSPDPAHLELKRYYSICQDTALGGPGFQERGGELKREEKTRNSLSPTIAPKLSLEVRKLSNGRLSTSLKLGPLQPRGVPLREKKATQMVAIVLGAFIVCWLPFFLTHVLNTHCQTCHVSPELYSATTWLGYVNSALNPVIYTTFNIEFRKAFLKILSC
Chain of D(2) dopamine receptor (Rattus norvegicus) (P61169 whole entry): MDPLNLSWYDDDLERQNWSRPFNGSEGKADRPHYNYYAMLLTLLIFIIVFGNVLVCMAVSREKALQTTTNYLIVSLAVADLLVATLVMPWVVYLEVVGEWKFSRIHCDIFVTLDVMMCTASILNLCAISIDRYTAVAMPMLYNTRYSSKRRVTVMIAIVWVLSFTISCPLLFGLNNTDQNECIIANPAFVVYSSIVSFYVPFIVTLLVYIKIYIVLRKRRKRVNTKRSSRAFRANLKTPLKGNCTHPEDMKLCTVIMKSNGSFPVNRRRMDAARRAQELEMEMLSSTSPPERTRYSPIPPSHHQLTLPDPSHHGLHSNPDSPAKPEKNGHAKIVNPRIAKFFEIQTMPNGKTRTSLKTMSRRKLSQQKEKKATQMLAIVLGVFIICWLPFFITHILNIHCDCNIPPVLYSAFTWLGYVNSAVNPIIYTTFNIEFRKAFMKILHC

For the compound `Cc1cc(F)ccc1NC(=O)CN1CCC(c2cccc[n+]2[O-])CC1`, the EC50 was 100 nM at D(4) dopamine receptor [1] and 60 nM on D(4) dopamine receptor [12]. The Activity in the data set with Rattus norvegicus [2] was 67%; in [10] (filed as agonist) it was “Agonist”. For the same compound, the outcome (in data set [3]; in the data set filed under Mustela putorius furo [6]; in the data set listed under Mustela putorius furo [7]; on D(2) dopamine receptor [8]; in data set [14]; in data set [15]) was inactive. Besides, the Ki is above 10000 nM at D(2) dopamine receptor [4], 405 nM at D(4) dopamine receptor [9] and above 10000 nM on D(2) dopamine receptor [13]. The Efficacy in data set [5] came out at 76%. In addition, the bioavailability in data set [11] was determined as 7%.

Consider `CN1CCN(C2=Nc3cc(Cl)ccc3Nc3ccccc32)CC1`, for which the result in the data set with Rattus norvegicus [16] was Active.

For `O=C(NCN1CCC(c2cccc[n+]2[O-])CC1)c1cccs1`, the outcome in data set [17] was inactive.

`Cc1cccc(NC(=O)CN2CCC(c3ccccn3)CC2)c1`: the Activity is 75% in the data set on Rattus norvegicus [18] and “Agonist” in data set [10] (filed as agonist). The affinity at D(4) dopamine receptor [9] corresponds to a Ki of 8 nM. In addition, the bioavailability in data set [19] amounted to 57%; in data set [11], 0%. The same compound showed a half-life in data set [20] of 42 min. The compound also displayed an EC50 at D(4) dopamine receptor [12] of 14 nM.

Consider `Cc1cccc(C(=O)NCN2CCC(c3ccccc3)CC2)c1`, for which the affinity at D(2) dopamine receptor [4], expressed as Ki, was 235 nM. The same compound returned an Efficacy in data set [21] of 17%. For the same compound, the result in [22] was inactive.

Turning to `Oc1ccc(N2CCN(Cc3nc4ccccc4[nH]3)CC2)nc1`, the EC50 turned out to be 13.7 nM at D(4) dopamine receptor [1], 2.4 nM at D(4) dopamine receptor [12] and 5 nM in [24]. The outcome (in data set [3]; in the data set filed under Mustela putorius furo [6]; in the data set filed under Mustela putorius furo [7]; on D(2) dopamine receptor [8]; in data set [14]; in [15]) was inactive. Also, the Ki is above 10000 nM on D(2) dopamine receptor [4], 17 nM on D(4) dopamine receptor [9] and above 10000 nM at D(2) dopamine receptor [13]. Moreover, the values for the Efficacy in data set [5] and in [23] were 66% and 48%, respectively. Also, the Activity with Rattus norvegicus [18] was 60%; in data set [10] (filed as partial agonist) it was “Partial agonist”.

Regarding `Cc1ccc([N+](=O)[O-])cc1NC(=O)CN1CCC(c2cccc[n+]2[O-])CC1`, the Activity with Rattus norvegicus [25] is 83%; in data set [10] (filed as agonist), “Agonist”. The 50% effective concentration (EC50) on D(4) dopamine receptor [12] was determined as 134 nM.

As for `O=C(CN1CCC(c2cccc[n+]2[O-])CC1)Nc1ccccn1`, the result in data set [17] was inactive.

With `O=C(CCCN1CCC(O)(c2ccc(Cl)cc2)CC1)c1ccc(F)cc1`, in the data set with Rattus norvegicus [26], the result was Active.

Consider `O=c1[nH]c2ccccc2n1CCCN1CCC(n2c(=O)[nH]c3cc(Cl)ccc32)CC1`, for which, in the data set with Rattus norvegicus [27], the result was inactive.

Source of the values: ChEMBL document CHEMBL1137302 (J Med Chem, 2006).
